# Molecular target: T1, Epidermal growth factor receptor (Homo sapiens, UniProt P00533)
# Assay: Inhibition of EGF-stimulated tyrosine phosphorylation in A431 cells expressing EGF-R
# Conditions: not given
# T1 sequence (P00533 whole entry): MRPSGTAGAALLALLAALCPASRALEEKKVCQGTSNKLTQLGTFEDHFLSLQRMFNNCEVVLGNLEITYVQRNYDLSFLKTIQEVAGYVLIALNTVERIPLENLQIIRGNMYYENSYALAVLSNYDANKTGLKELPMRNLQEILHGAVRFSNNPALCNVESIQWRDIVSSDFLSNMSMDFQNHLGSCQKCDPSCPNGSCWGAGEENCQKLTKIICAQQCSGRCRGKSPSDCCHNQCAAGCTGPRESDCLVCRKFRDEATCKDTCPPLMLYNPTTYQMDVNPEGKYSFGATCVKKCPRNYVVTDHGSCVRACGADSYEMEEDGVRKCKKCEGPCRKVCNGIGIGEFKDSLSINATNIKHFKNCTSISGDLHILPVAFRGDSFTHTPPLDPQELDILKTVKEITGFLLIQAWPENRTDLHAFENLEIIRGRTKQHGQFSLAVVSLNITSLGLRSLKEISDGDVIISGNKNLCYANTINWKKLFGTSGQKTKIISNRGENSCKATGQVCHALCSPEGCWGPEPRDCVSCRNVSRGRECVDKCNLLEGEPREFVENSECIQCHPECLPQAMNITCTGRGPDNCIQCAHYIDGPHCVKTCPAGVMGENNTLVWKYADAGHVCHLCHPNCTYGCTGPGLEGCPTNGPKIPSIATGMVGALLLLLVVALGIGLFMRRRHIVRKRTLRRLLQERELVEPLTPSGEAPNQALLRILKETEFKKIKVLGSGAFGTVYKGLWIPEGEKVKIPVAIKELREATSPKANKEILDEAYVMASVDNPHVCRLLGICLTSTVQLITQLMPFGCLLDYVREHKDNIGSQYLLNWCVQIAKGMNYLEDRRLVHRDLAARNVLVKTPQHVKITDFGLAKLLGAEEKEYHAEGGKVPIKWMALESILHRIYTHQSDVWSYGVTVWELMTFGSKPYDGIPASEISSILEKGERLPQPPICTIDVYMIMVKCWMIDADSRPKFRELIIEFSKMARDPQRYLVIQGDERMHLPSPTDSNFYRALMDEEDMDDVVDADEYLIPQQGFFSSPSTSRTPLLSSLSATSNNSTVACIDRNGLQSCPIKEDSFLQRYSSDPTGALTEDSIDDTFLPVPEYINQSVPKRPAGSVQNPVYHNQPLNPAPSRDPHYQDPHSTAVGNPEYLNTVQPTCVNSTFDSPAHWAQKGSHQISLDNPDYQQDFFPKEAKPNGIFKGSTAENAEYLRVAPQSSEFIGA
row,Compound,IC50 [µM]
1,Clc1cccc(Nc2ncnc3[nH]c4ccccc4c23)c1,0.12
2,Cc1cccc(Nc2ncnc3[nH]c(C)c(C)c23)c1,> 100
3,Cc1cccc(Nc2ncnc3[nH]c4c(c23)CCCC4)c1,> 100
4,Cc1[nH]c2ncnc(Nc3cccc(F)c3)c2c1C,> 100
5,Cc1[nH]c2ncnc(Nc3cccc(Cl)c3)c2c1-c1ccccc1,6
6,Cc1c(-c2ccccc2)[nH]c2ncnc(Nc3cccc(Cl)c3)c12,6
7,Brc1cccc(Nc2ncnc3[nH]c4c(c23)CCCC4)c1,0.4
8,Cc1[nH]c2ncnc(Nc3cccc(Br)c3)c2c1C,1.5

# System: Balb/MK
# Assay: Inhibition of proliferation of EGF-dependent BALB/MK cells
# Type: functional, cell-based
# Conditions: Mus musculus
row,Compound,IC50 [µM]
1,Clc1cccc(Nc2ncnc3[nH]c4ccccc4c23)c1,0.47
2,Cc1cccc(Nc2ncnc3[nH]c(C)c(C)c23)c1,7.2
3,Cc1cccc(Nc2ncnc3[nH]c4c(c23)CCCC4)c1,> 50
4,Clc1cccc(Nc2ncnc3[nH]c(-c4ccccc4)c(-c4ccccc4)c23)c1,> 50
5,Cc1[nH]c2ncnc(Nc3cccc(F)c3)c2c1C,29.9
6,Cc1[nH]c2ncnc(Nc3cccc(Cl)c3)c2c1-c1ccccc1,38.3
7,Cc1c(-c2ccccc2)[nH]c2ncnc(Nc3cccc(Cl)c3)c12,> 50
8,Brc1cccc(Nc2ncnc3[nH]c4c(c23)CCCC4)c1,1.4
9,Cc1[nH]c2ncnc(Nc3cccc(Br)c3)c2c1C,1.4
10,Clc1cccc(Nc2ncnc3[nH]c4c(c23)CCCC4)c1,0.98

# Molecular target: Tyrosine-protein kinase ABL (Homo sapiens, UniProt P00519+P42684)
# Assay: Inhibition of tyrosine kinase v-Abl
# Type: protein assay
# Conditions: not given
# Outline: (§1)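 Enzyme purification and in vitro kinase assay as previously described. Compounds dissolved in DMSO and diluted in buffer to 1% DMSO final in the assay. IC50 values are averages of at least three determinations.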
row,Compound,IC50 [µM]
1,Cc1[nH]c2ncnc(Nc3cccc(Cl)c3)c2c1C,40.5
2,Clc1cccc(Nc2ncnc3[nH]c4ccccc4c23)c1,30
3,Cc1cccc(Nc2ncnc3[nH]c(C)c(C)c23)c1,5.3
4,Cc1cccc(Nc2ncnc3[nH]c4c(c23)CCCC4)c1,> 100
5,Clc1cccc(Nc2ncnc3[nH]c(-c4ccccc4)c(-c4ccccc4)c23)c1,> 100
6,Cc1[nH]c2ncnc(Nc3cccc(F)c3)c2c1C,99
7,Cc1[nH]c2ncnc(Nc3cccc(Cl)c3)c2c1-c1ccccc1,> 100
8,Cc1c(-c2ccccc2)[nH]c2ncnc(Nc3cccc(Cl)c3)c12,> 100
9,c1ccc(Nc2ncnc3[nH]c4c(c23)CCCC4)cc1,> 100
10,Brc1cccc(Nc2ncnc3[nH]c4c(c23)CCCC4)c1,> 100
11,Cc1[nH]c2ncnc(Nc3cccc(Br)c3)c2c1C,2.3
12,Clc1cccc(Nc2ncnc3[nH]c4c(c23)CCCC4)c1,> 100

# Molecular target: Protein kinase C alpha type (Homo sapiens, UniProt P17252)
# Assay: Inhibition of Protein kinase C alpha
# Conditions: not given
# Outline: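 Enzymes purified as previously reported. Compounds were dissolved in DMSO and diluted in buffer to a final assay DMSO of 1%. IC50 values are averages of at least three determinations.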
row,Compound,IC50 [µM]
1,Cc1[nH]c2ncnc(Nc3cccc(Cl)c3)c2c1C,> 100
2,Clc1cccc(Nc2ncnc3[nH]c4ccccc4c23)c1,> 100
3,Cc1cccc(Nc2ncnc3[nH]c(C)c(C)c23)c1,> 100
4,Cc1cccc(Nc2ncnc3[nH]c4c(c23)CCCC4)c1,> 100
5,Cc1[nH]c2ncnc(Nc3cccc(F)c3)c2c1C,> 100
6,Cc1c(-c2ccccc2)[nH]c2ncnc(Nc3cccc(Cl)c3)c12,> 100
7,c1ccc(Nc2ncnc3[nH]c4c(c23)CCCC4)cc1,> 100
8,Brc1cccc(Nc2ncnc3[nH]c4c(c23)CCCC4)c1,> 100
9,Cc1[nH]c2ncnc(Nc3cccc(Br)c3)c2c1C,> 100
10,Cc1[nH]c2ncnc(Nc3ccccc3)c2c1C,75
11,Clc1cccc(Nc2ncnc3[nH]c4c(c23)CCCC4)c1,> 100

# Molecular target: Proto-oncogene tyrosine-protein kinase Src (Homo sapiens, UniProt P12931)
# Sequence (P12931 2-536 limits assumed): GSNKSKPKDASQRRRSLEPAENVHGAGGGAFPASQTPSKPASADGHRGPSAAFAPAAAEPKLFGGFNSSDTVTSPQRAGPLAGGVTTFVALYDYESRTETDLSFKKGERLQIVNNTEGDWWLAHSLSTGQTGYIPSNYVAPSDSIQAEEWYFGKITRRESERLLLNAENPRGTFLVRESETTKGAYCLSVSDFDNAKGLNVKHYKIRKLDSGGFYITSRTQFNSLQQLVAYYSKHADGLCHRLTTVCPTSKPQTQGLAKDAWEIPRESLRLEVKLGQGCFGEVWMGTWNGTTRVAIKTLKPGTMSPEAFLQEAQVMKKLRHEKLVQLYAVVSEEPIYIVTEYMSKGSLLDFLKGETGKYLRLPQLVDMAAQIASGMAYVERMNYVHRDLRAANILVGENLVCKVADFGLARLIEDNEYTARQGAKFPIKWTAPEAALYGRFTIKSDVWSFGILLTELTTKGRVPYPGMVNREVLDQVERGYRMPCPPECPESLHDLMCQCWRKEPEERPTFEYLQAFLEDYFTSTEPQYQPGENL
# Assay: Inhibition of tyrosine kinase c-Src
# Conditions: not given
# Outline: as §1
row,Compound,IC50 [µM]
1,Cc1[nH]c2ncnc(Nc3cccc(Cl)c3)c2c1C,> 100
2,Clc1cccc(Nc2ncnc3[nH]c4ccccc4c23)c1,> 100
3,Cc1cccc(Nc2ncnc3[nH]c(C)c(C)c23)c1,> 100
4,Cc1cccc(Nc2ncnc3[nH]c4c(c23)CCCC4)c1,> 100
5,Clc1cccc(Nc2ncnc3[nH]c(-c4ccccc4)c(-c4ccccc4)c23)c1,> 100
6,Cc1[nH]c2ncnc(Nc3cccc(F)c3)c2c1C,> 100
7,Cc1[nH]c2ncnc(Nc3cccc(Cl)c3)c2c1-c1ccccc1,> 100
8,Cc1c(-c2ccccc2)[nH]c2ncnc(Nc3cccc(Cl)c3)c12,> 100
9,c1ccc(Nc2ncnc3[nH]c4c(c23)CCCC4)cc1,> 100
10,Brc1cccc(Nc2ncnc3[nH]c4c(c23)CCCC4)c1,> 100
11,Cc1[nH]c2ncnc(Nc3cccc(Br)c3)c2c1C,> 100
12,Cc1[nH]c2ncnc(Nc3ccccc3)c2c1C,> 100
13,Clc1cccc(Nc2ncnc3[nH]c4c(c23)CCCC4)c1,> 100

# System: NIH3T3
# Assay: Inhibition of PDGF-induced c-fos mRNA expression in BALB/c 3T3 cells
# Type: functional, cell-based
# Conditions: Mus musculus
row,Compound,IC50 [µM]
1,Cc1[nH]c2ncnc(Nc3cccc(Cl)c3)c2c1C,> 100
2,Clc1cccc(Nc2ncnc3[nH]c4ccccc4c23)c1,> 100
3,Brc1cccc(Nc2ncnc3[nH]c4c(c23)CCCC4)c1,> 100
4,Cc1[nH]c2ncnc(Nc3cccc(Br)c3)c2c1C,> 100
5,Clc1cccc(Nc2ncnc3[nH]c4c(c23)CCCC4)c1,> 100

# Molecular target: T1, Epidermal growth factor receptor
# Assay: In vitro inhibitory activity against epidermal growth factor receptor
# Conditions: not given
row,Compound,IC50 [nM]
1,Cc1[nH]c2ncnc(Nc3cccc(C(F)(F)F)c3)c2c1C,1900
2,Clc1cccc(Nc2ncnc3[nH]c4ccccc4c23)c1,6
3,Cc1ccc(Nc2ncnc3[nH]c(C)c(C)c23)cc1,2100
4,Cc1[nH]c2ncnc(Nc3cccc(Cl)c3)c2c1-c1ccccc1,230
5,CCc1ccc(Nc2ncnc3[nH]c(C)c(C)c23)cc1,77500
6,CCc1ccccc1Nc1ncnc2[nH]c(C)c(C)c12,> 100000
7,Cc1c(-c2ccccc2)[nH]c2ncnc(Nc3cccc(Cl)c3)c12,10
8,Cc1[nH]c2ncnc(NC3CCCCC3)c2c1C,6920
9,Cc1[nH]c2ncnc(NCc3ccccc3)c2c1C,1080
10,Cc1[nH]c2ncnc(Nc3cccc(C(=O)O)c3)c2c1C,16300
11,COc1cccc(Nc2ncnc3[nH]c4c(c23)CCCC4)c1,860
12,Oc1cccc(Nc2ncnc3[nH]c4c(c23)CCCC4)c1,420
13,Cc1[nH]c2ncnc(Nc3ccc(Cl)cc3)c2c1C,> 50000
14,CCOC(=O)c1cccc(Nc2ncnc3[nH]c(C)c(C)c23)c1,> 100000
15,CCc1ccc(Nc2ncnc3[nH]c4c(c23)CCCC4)cc1,> 50000
16,COc1cccc(Nc2ncnc3[nH]c(C)c(C)c23)c1,1200
17,Cc1nc(Nc2cccc(Cl)c2)c2c(C)c(C)[nH]c2n1,> 100000
18,Cc1[nH]c2ncnc(Nc3ccccc3Cl)c2c1C,75100
19,O=C(O)c1cccc(Nc2ncnc3[nH]c4c(c23)CCCC4)c1,25700
20,Cc1[nH]c2ncnc(Nc3cccc(O)c3)c2c1C,1250
21,Cc1[nH]c2ncnc(Nc3cccc(C#N)c3)c2c1C,200
22,Cc1[nH]c2ncnc(Oc3cccc(Cl)c3)c2c1C,2500
23,Cc1[nH]c2ncnc(N(C)c3cccc(Cl)c3)c2c1C,500

# System: NIH3T3
# Assay: Inhibition of PDGF-stimulated tyrosine phosphorylation in BALB/c3T3 cells
# Type: functional, cell-based
# Conditions: Mus musculus
# Outline: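 Total cellular tyrosine phosphorylation was stimulated with PDGF in BALB/c 3T3 cells and read by microtiter ELISA. Results are reported as IC50 in µM.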
row,Compound,IC50 [µM]
1,Cc1cccc(Nc2ncnc3[nH]c4c(c23)CCCC4)c1,> 10
2,Clc1cccc(Nc2ncnc3[nH]c(-c4ccccc4)c(-c4ccccc4)c23)c1,> 10
3,Cc1c(-c2ccccc2)[nH]c2ncnc(Nc3cccc(Cl)c3)c12,> 10
4,c1ccc(Nc2ncnc3[nH]c4c(c23)CCCC4)cc1,> 10
5,Brc1cccc(Nc2ncnc3[nH]c4c(c23)CCCC4)c1,> 10
6,Cc1[nH]c2ncnc(Nc3cccc(Br)c3)c2c1C,> 10
7,Cc1[nH]c2ncnc(Nc3ccccc3)c2c1C,> 10
8,Clc1cccc(Nc2ncnc3[nH]c4c(c23)CCCC4)c1,> 10

# Source: ChEMBL document CHEMBL1129072, “4-(Phenylamino)pyrrolopyrimidines: potent and selective, ATP site directed inhibitors of the EGF-receptor protein tyrosine kinase” (J Med Chem, 1996)
